The source of these data is ChEMBL document CHEMBL6182834, “Dual EGFR and telomerase inhibitory potential of new triazole tethered Schiff bases endowed with apoptosis: design, synthesis, and biological assessments” (RSC Med Chem, 2025).

Test system in the first data set: not listed separately
The data set can be described thus: Cytotoxicity against HSF cells assessed as growth inhibition at 100 ug/mL incubated for 48 hrs by SRB assay relative to control. The data set is classed as toxicity, cell-based. Conditions: human, at 100 µg/mL, read-out: GI. The gist of the method:
(§1)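 SRB assay: cells seeded at 3×10^3/well, allowed 24 h to attach, then exposed to 100 µg/mL for 48 h, three wells per concentration, DMSO 1% v/v vehicle control. Cells fixed with 20% trichloroacetic acid and stained with 0.4% SRB, then OD read at 570 nm. Survival fraction taken as treated OD/control OD.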
In general terms: In SRB staining, fixed cells bind dye roughly in proportion to their protein.
Take `COc1cc(/C=N/NC(=O)c2nnn(-c3ccc(Cl)cc3)c2C)cc(OC)c1OC`: the inhibition at 48 h, 100 ug/mL amounted to 34%.
On the same count and under the same terms, as for `COc1cc(/C=N/NC(=O)c2nnn(-c3ccc([N+](=O)[O-])cc3)c2C)cc(OC)c1OC`, the figure is 28%; as for `COc1ccc(/C=N/NC(=O)c2nnn(-c3ccc(F)cc3)c2C)cc1OC`, 21%.
`COc1cc(/C=N/NC(=O)c2nnn(-c3ccc(Br)cc3)c2C)cc(OC)c1OC`: the inhibition at 48 h, 100 ug/mL was determined as 51%.
Still for that read-out and setting: as for `Cc1c(C(=O)N/N=C/c2ccccc2)nnn1-c1ccc(F)cc1`, the figure is 14%.

The next data set deals with A-375. The data set can be described thus: Antiproliferative activity against human A-375 cells assessed as growth inhibition at 100 ug/mL incubated for 48 hrs by SRB assay relative to control. The data set is classed as functional. Conditions: read-out: GI. In short, it runs like this:
as §1
As for `COc1cc(/C=N/NC(=O)c2nnn(-c3ccc(Cl)cc3)c2C)cc(OC)c1OC`, the inhibition of growth at 100 µg/mL is 63%.
Turning to `COc1cc(/C=N/NC(=O)c2nnn(-c3ccc([N+](=O)[O-])cc3)c2C)cc(OC)c1OC`, the inhibition of growth at 100 µg/mL was 50%.
The same measure, in the same setting: next, `COc1ccc(/C=N/NC(=O)c2nnn(-c3ccc(F)cc3)c2C)cc1OC`: 82%.
In the case of `COc1cc(/C=N/NC(=O)c2nnn(-c3ccc(Br)cc3)c2C)cc(OC)c1OC`, the inhibition of growth at 100 µg/mL was determined as 60%.
For the compound `Cc1c(C(=O)N/N=C/c2ccccc2)nnn1-c1ccc(F)cc1`, the inhibition of growth at 100 µg/mL is 42%.

The next data set concerns Huh-7. Briefly: Antiproliferative activity against human Huh-7 cells assessed as growth inhibition at 100 ug/mL incubated for 48 hrs by SRB assay relative to control. The data set is classed as functional. The note with it: read-out: GI. In short, it runs like this: as §1
For `COc1cc(/C=N/NC(=O)c2nnn(-c3ccc(Cl)cc3)c2C)cc(OC)c1OC`, the inhibition of growth at 100 µg/mL is 78%.
`COc1cc(/C=N/NC(=O)c2nnn(-c3ccc([N+](=O)[O-])cc3)c2C)cc(OC)c1OC`: the inhibition of growth at 100 µg/mL was determined as 74%.
Same read-out and setting: as for `COc1ccc(/C=N/NC(=O)c2nnn(-c3ccc(F)cc3)c2C)cc1OC`, the figure is 65%; as for `COc1cc(/C=N/NC(=O)c2nnn(-c3ccc(Br)cc3)c2C)cc(OC)c1OC`, 75%; as for `Cc1c(C(=O)N/N=C/c2ccccc2)nnn1-c1ccc(F)cc1`, 37%.

The test system of a further data set is MDA-MB-468. Briefly: Antiproliferative activity against human MDA-MB-468 cells assessed as growth inhibition at 100 ug/mL incubated for 48 hrs by SRB assay relative to control. It counts as functional. The note with it: read-out: GI. The gist of the method:
as §1
As for `COc1cc(/C=N/NC(=O)c2nnn(-c3ccc(Cl)cc3)c2C)cc(OC)c1OC`, the inhibition of growth at 100 µg/mL stood at 59%.
The same measure, in the same setting: as for `COc1cc(/C=N/NC(=O)c2nnn(-c3ccc([N+](=O)[O-])cc3)c2C)cc(OC)c1OC`, the figure is 70%; as for `COc1ccc(/C=N/NC(=O)c2nnn(-c3ccc(F)cc3)c2C)cc1OC`, 65%.
Same read-out and setting: next, `COc1cc(/C=N/NC(=O)c2nnn(-c3ccc(Br)cc3)c2C)cc(OC)c1OC`: 76%; `Cc1c(C(=O)N/N=C/c2ccccc2)nnn1-c1ccc(F)cc1`: 44%.

In another data set the test system is Caco-2. Briefly: Antiproliferative activity against human Caco-2 cells assessed as growth inhibition at 100 ug/mL incubated for 48 hrs by SRB assay relative to control. The data set is classed as functional. The note with it: read-out: GI. In short, it runs like this: as §1
Turning to `COc1cc(/C=N/NC(=O)c2nnn(-c3ccc(Cl)cc3)c2C)cc(OC)c1OC`, the inhibition of growth at 100 µg/mL amounted to 53%.
As to `COc1cc(/C=N/NC(=O)c2nnn(-c3ccc([N+](=O)[O-])cc3)c2C)cc(OC)c1OC`, the inhibition of growth at 100 µg/mL turned out to be 60%.
Still for that read-out and setting: next, `COc1ccc(/C=N/NC(=O)c2nnn(-c3ccc(F)cc3)c2C)cc1OC`: 49%.
On to `COc1cc(/C=N/NC(=O)c2nnn(-c3ccc(Br)cc3)c2C)cc(OC)c1OC`, for which the inhibition of growth at 100 µg/mL worked out at 64%.
Same read-out and setting: next, `Cc1c(C(=O)N/N=C/c2ccccc2)nnn1-c1ccc(F)cc1`: 20%.

In the next data set the test system is FaDu. Briefly: Antiproliferative activity against human FaDu cells assessed as growth inhibition at 100 ug/mL incubated for 48 hrs by SRB assay relative to control. The note with it: read-out: GI. It counts as functional. The gist of the method: as §1
With `COc1cc(/C=N/NC(=O)c2nnn(-c3ccc(Cl)cc3)c2C)cc(OC)c1OC`, the inhibition of growth at 100 µg/mL was 69%.
Turning to `COc1cc(/C=N/NC(=O)c2nnn(-c3ccc([N+](=O)[O-])cc3)c2C)cc(OC)c1OC`, the inhibition of growth at 100 µg/mL is 70%.
The same measure, in the same setting: as for `COc1ccc(/C=N/NC(=O)c2nnn(-c3ccc(F)cc3)c2C)cc1OC`, the figure is 89%.
The same measure, in the same setting: as for `COc1cc(/C=N/NC(=O)c2nnn(-c3ccc(Br)cc3)c2C)cc(OC)c1OC`, the figure is 73%.
On the same count and under the same terms, next, `Cc1c(C(=O)N/N=C/c2ccccc2)nnn1-c1ccc(F)cc1`: 70%.

The subject of the next data set is MG-63. Briefly: Antiproliferative activity against human MG-63 cells assessed as growth inhibition at 100 ug/mL incubated for 48 hrs by SRB assay relative to control. It counts as functional. The note with it: read-out: GI. The gist of the method: as §1
For the compound `COc1cc(/C=N/NC(=O)c2nnn(-c3ccc(Cl)cc3)c2C)cc(OC)c1OC`, the inhibition of growth at 100 µg/mL came out at 38%.
On the same count and under the same terms, as for `COc1cc(/C=N/NC(=O)c2nnn(-c3ccc([N+](=O)[O-])cc3)c2C)cc(OC)c1OC`, the figure is 40%.
Still for that read-out and setting: as for `COc1ccc(/C=N/NC(=O)c2nnn(-c3ccc(F)cc3)c2C)cc1OC`, the figure is 84%.
Still for that read-out and setting: as for `COc1cc(/C=N/NC(=O)c2nnn(-c3ccc(Br)cc3)c2C)cc(OC)c1OC`, the figure is 67%.
As to `Cc1c(C(=O)N/N=C/c2ccccc2)nnn1-c1ccc(F)cc1`, the inhibition of growth at 100 µg/mL was 68%.

For a further data set, the system named is HeLa. Briefly: Antiproliferative activity against human HeLa cells assessed as growth inhibition at 100 ug/mL incubated for 48 hrs by SRB assay relative to control. The note with it: read-out: GI. It counts as functional. The gist of the method:
as §1
For `COc1cc(/C=N/NC(=O)c2nnn(-c3ccc(Cl)cc3)c2C)cc(OC)c1OC`, the inhibition of growth at 100 µg/mL was 42%.
The same measure, in the same setting: next, `COc1cc(/C=N/NC(=O)c2nnn(-c3ccc([N+](=O)[O-])cc3)c2C)cc(OC)c1OC`: 29%.
Same read-out and setting: next, `COc1ccc(/C=N/NC(=O)c2nnn(-c3ccc(F)cc3)c2C)cc1OC`: 78%; `COc1cc(/C=N/NC(=O)c2nnn(-c3ccc(Br)cc3)c2C)cc(OC)c1OC`: 60%; `Cc1c(C(=O)N/N=C/c2ccccc2)nnn1-c1ccc(F)cc1`: 52%.

A further data set deals with MCF7. Briefly: Antiproliferative activity against human MCF7 cells assessed as growth inhibition at 100 ug/mL incubated for 48 hrs by SRB assay relative to control. The data set is classed as functional. The note with it: read-out: GI. The gist of the method: as §1
As to `COc1cc(/C=N/NC(=O)c2nnn(-c3ccc(Cl)cc3)c2C)cc(OC)c1OC`, the inhibition of growth at 100 µg/mL is 50%.
Same read-out and setting: next, `COc1cc(/C=N/NC(=O)c2nnn(-c3ccc([N+](=O)[O-])cc3)c2C)cc(OC)c1OC`: 49%; `COc1ccc(/C=N/NC(=O)c2nnn(-c3ccc(F)cc3)c2C)cc1OC`: 87%.
Turning to `COc1cc(/C=N/NC(=O)c2nnn(-c3ccc(Br)cc3)c2C)cc(OC)c1OC`, the inhibition of growth at 100 µg/mL amounted to 72%.
Same read-out and setting: next, `Cc1c(C(=O)N/N=C/c2ccccc2)nnn1-c1ccc(F)cc1`: 80%.

A further data set relates to HCT-116. Briefly: Antiproliferative activity against human HCT-116 cells assessed as growth inhibition at 100 ug/mL incubated for 48 hrs by SRB assay relative to control. It counts as functional. The note with it: read-out: GI. The gist of the method:
as §1
Consider `COc1cc(/C=N/NC(=O)c2nnn(-c3ccc(Cl)cc3)c2C)cc(OC)c1OC`, for which the inhibition of growth at 100 µg/mL is 64%.
On the same count and under the same terms, as for `COc1cc(/C=N/NC(=O)c2nnn(-c3ccc([N+](=O)[O-])cc3)c2C)cc(OC)c1OC`, the figure is 35%.
The same measure, in the same setting: next, `COc1ccc(/C=N/NC(=O)c2nnn(-c3ccc(F)cc3)c2C)cc1OC`: 81%; `COc1cc(/C=N/NC(=O)c2nnn(-c3ccc(Br)cc3)c2C)cc(OC)c1OC`: 82%.
Still for that read-out and setting: as for `Cc1c(C(=O)N/N=C/c2ccccc2)nnn1-c1ccc(F)cc1`, the figure is 74%.

The test system of another data set is HepG2. The data set can be described thus: Antiproliferative activity against human HepG2 cells assessed as growth inhibition at 100 ug/mL incubated for 48 hrs by SRB assay relative to control. The data set is classed as functional. The note with it: read-out: GI. In short, it runs like this:
as §1
Consider `COc1cc(/C=N/NC(=O)c2nnn(-c3ccc(Cl)cc3)c2C)cc(OC)c1OC`, for which the inhibition of growth at 100 µg/mL stood at 43%.
Still for that read-out and setting: as for `COc1cc(/C=N/NC(=O)c2nnn(-c3ccc([N+](=O)[O-])cc3)c2C)cc(OC)c1OC`, the figure is 44%; as for `COc1ccc(/C=N/NC(=O)c2nnn(-c3ccc(F)cc3)c2C)cc1OC`, 81%.
Take `COc1cc(/C=N/NC(=O)c2nnn(-c3ccc(Br)cc3)c2C)cc(OC)c1OC`: the inhibition of growth at 100 µg/mL was determined as 76%.
On the same count and under the same terms, as for `Cc1c(C(=O)N/N=C/c2ccccc2)nnn1-c1ccc(F)cc1`, the figure is 54%.

Test system in another data set: not listed separately
The data set can be described thus: Antiproliferative activity against human HNO 97 cell line assessed as growth inhibition at 100 ug/mL incubated for 48 hrs by SRB assay relative to control. It counts as functional. Conditions: read-out: GI. In short, it runs like this:
as §1
For `COc1cc(/C=N/NC(=O)c2nnn(-c3ccc(Cl)cc3)c2C)cc(OC)c1OC`, the inhibition of growth at 100 µg/mL worked out at 74%.
On the same count and under the same terms, as for `COc1cc(/C=N/NC(=O)c2nnn(-c3ccc([N+](=O)[O-])cc3)c2C)cc(OC)c1OC`, the figure is 68%.
Still for that read-out and setting: as for `COc1ccc(/C=N/NC(=O)c2nnn(-c3ccc(F)cc3)c2C)cc1OC`, the figure is 84%; as for `COc1cc(/C=N/NC(=O)c2nnn(-c3ccc(Br)cc3)c2C)cc(OC)c1OC`, 68%; as for `Cc1c(C(=O)N/N=C/c2ccccc2)nnn1-c1ccc(F)cc1`, 74%.

Test system in the next data set: not listed separately
Briefly: Cytotoxicity against human oral epithelial cells (OEC) assessed as growth inhibition at 100 ug/mL incubated for 48 hrs by SRB assay relative to control. The data set is classed as toxicity, cell-based, Oral epithelial cell. Conditions: at 100 µg/mL, read-out: GI. The gist of the method:
as §1
For `COc1cc(/C=N/NC(=O)c2nnn(-c3ccc(Cl)cc3)c2C)cc(OC)c1OC`, the inhibition at 48 h, 100 ug/mL turned out to be 25%.
Same read-out and setting: next, `COc1cc(/C=N/NC(=O)c2nnn(-c3ccc([N+](=O)[O-])cc3)c2C)cc(OC)c1OC`: 39%; `COc1ccc(/C=N/NC(=O)c2nnn(-c3ccc(F)cc3)c2C)cc1OC`: 33%; `COc1cc(/C=N/NC(=O)c2nnn(-c3ccc(Br)cc3)c2C)cc(OC)c1OC`: 52%.
Still for that read-out and setting: next, `Cc1c(C(=O)N/N=C/c2ccccc2)nnn1-c1ccc(F)cc1`: 16%.
